Most compounds without a hit are left out; they make up all but 1.4% or so of the library.
APJ agonist = agonists of human APJ apelin receptor | CHO-K1 APJ PathHunter beta-arrestin, luminescence; 0% DMSO wells, 100% apelin | activation, % at 20 µM | 330,000 tested, 0.11% active;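 active = activation more than six SD over the plate average, tested at 20 µM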;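 note: 0% = DMSO alone and 100% = apelin-13 at 10 nM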
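Test system: CHO-K1 APJ beta-arrestin complementation cell line | Compound: Single test compound dose, 20 µM final, 1% DMSO | Incubation: Compound 90 min 25 °C, reagent 1 h | Measured by: beta-gal luminescence | Read-out basis: APJ–arrestin association signal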
CCR6 antagonist = antagonists of human CCR6 receptor | CHO-K1 CCR6 PathHunter beta-arrestin, luminescence, CCL20-stimulated | inhibition, % at 20 µM | 340,000 tested, 0.49% active | AID 493098;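 active = compounds whose inhibition of the agonist-driven luminescence signal at 20 µM reaches about 50%, limit read from the data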;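 note: cells stimulated with CCL20 at 14 nM final; plate controls were DMSO with CCL20 for no effect and DMSO without agonist for full effect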
APOBEC3G inh = APOBEC3G (human) deaminase inhibition | Q9HC16 | 330,000 tested, 0.28% active | recombinant A3G, ssDNA deamination FAM/TAMRA fluorescence | inhibition, % at 20 µM | AID 493012;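 active = inhibition of at least 40% at 20 µM, with no more than 30% in the related APOBEC3A deaminase screen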;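 note: plate controls were DMSO wells with A3G for no effect and wells lacking A3G enzyme for full effect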
Target sequence (Q9HC16 whole entry, looked up): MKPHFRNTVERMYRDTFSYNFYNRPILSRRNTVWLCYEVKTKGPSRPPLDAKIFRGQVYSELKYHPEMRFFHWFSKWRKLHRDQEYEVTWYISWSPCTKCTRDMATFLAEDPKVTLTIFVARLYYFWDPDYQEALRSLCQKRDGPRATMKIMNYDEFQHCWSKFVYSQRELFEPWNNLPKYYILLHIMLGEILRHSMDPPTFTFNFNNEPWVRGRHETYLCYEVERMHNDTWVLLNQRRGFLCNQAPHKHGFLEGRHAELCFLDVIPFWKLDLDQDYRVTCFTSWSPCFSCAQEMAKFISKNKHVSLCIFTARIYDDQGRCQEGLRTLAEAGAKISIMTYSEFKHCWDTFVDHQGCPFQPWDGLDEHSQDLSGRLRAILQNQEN
APJ antagonist = blocks the human apelin receptor APJ; CHO-K1 APJ beta-arrestin complementation, luminescence; 330,000 tested, 0.32% active; inhibition, % at 20 µM; P35414; AID 2521;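 active = inhibition above about 40% at 20 µM, limit read from the data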;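 note: cells challenged with 10 nM apelin-13 agonist together with compound; plate controls were apelin-13 plus DMSO wells for no effect and DMSO wells lacking apelin-13 for full effect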
A3A deaminase = inhibitors of human APOBEC3A DNA deaminase; P31941; recombinant A3A, FAM/TAMRA ssDNA deamination fluorescence; inhibition, % at 20 µM; 330,000 tested, 0.41% active; AID 493011;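 active = at least 40% inhibition at 20 µM here, with at most 30% in a related deaminase screen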;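 note: plate controls were A3A with DMSO for no effect and wells lacking A3A enzyme for full effect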
Target sequence (P31941 whole entry, looked up): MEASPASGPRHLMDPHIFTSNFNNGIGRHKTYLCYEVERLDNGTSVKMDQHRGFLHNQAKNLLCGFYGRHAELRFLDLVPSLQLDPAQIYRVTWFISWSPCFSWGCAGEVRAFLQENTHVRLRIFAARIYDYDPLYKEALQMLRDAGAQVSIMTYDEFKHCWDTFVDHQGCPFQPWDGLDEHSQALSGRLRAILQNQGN
CXCR6 block = blocks human CXCR6 beta-arrestin recruitment; O00574; 360,000 tested, 0.36% active; CHO-K1 PathHunter CXCR6 beta-arrestin, luminescence; inhibition, % at 20 µM; in the data active = inhibition above about 34%, passing the limit was not always enough;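 note: antagonist mode with CXCL16 agonist at 10 nM final; 0% = 10 nM CXCL16 with DMSO and 100% = unstimulated wells without agonist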
A3A conf = APOBEC3A (human) deaminase inhibition, confirmed. 1,400 tested, 63% active. inhibition, % at 20 µM. AID 493151. recombinant A3A, ssDNA deaminase UDG fluorescence assay. shares compounds with A3A deaminase;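 active = inhibition reaching a set limit, 80% of the first screen's cutoff, at 20 µM in any replicate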;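 note: plate controls were DMSO wells with A3A for no effect and wells lacking A3A enzyme for full effect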
UDG ctr A3A = counter-screen for APOBEC3A inhibitors: UDG; shares compounds with A3A deaminase; UDG counterscreen, FAM/TAMRA uracil oligo fluorescence; inhibition, % at 20 µM; 1,000 tested, under 10 active; AID 504714; call rule not given here
Numbers without * were called inactive; . = not tested or not shown.

SMILES	APJ agonist	CCR6 antagonist	APOBEC3G inh	APJ antagonist	A3A deaminase	CXCR6 block	A3A conf	UDG ctr A3A
CC1=C(C(=O)N2CCOCC2)CC(CC(=O)NCC2CCCCC2)C(=O)N1Cc1ccc(C(C)(C)C)cc1 (stereo unspecified)	.	.	.	.	.	-4	.	.
COc1ccc2oc(C(=O)OCC(=O)N(C)c3c(N)n(Cc4ccccc4)c(=O)[nH]c3=O)c(C)c2c1	9	4	7	9	25	2	.	.
CCN1CCN(S(=O)(=O)c2ccc(Cl)c(C(=O)N(CC)CC(=O)Nc3ccc(OC)cc3)c2)CC1	-2	-9	17	14	54*	-2	71*	-1
Cc1ccc(N(Cc2cc3cccc(C)c3[nH]c2=O)S(=O)(=O)c2ccccc2)c(C)c1	1	6	22	26	54*	-1	67*	1
CC(C)c1ccc(NC(=S)NNC(=O)C2CC2)cc1	-5	21	-3	17	1	12	.	.
Cn1c(=O)c2ncn(CC(=O)NC3CCCCCC3)c2n(C)c1=O	1	-7	12	14	43*	5	15	.
CN(Cc1ccccc1)C(=O)c1ncn(C)c1C(=O)N(C)Cc1ccccc1	-5	18	14	-6	60*	0	67*	5
CC[n+]1ccc(/C=C/c2c[nH]c3ccccc23)cc1	4	6	2	-15	48*	-3	64*	-8
CCSCCNC(=O)c1cc(-n2cnnc2)ccc1Cl	1	-5	25	-5	60*	-6	60*	2
CCN(CC)C(=O)Cn1cc(SCC(=O)NC)c2ccccc21	-3	7	11	6	83*	-8	1	.
CCC(=O)Oc1ccc(C(=O)Nc2cccc(C(=O)c3ccccc3)c2)cc1	-3	4	-3	-11	45*	-14	-6	1
O=C(OCc1csc(Nc2ccccc2)n1)c1ccc(Cl)cc1	-1	-5	-2	2	-1	-7	.	.
CCCCN(CCCC)C(=O)c1cc(Cl)ccc1[N+](=O)[O-]	-2	17	-6	2	-3	7	.	.
CCn1c(C)[n+](Cc2ccccc2)c2ccc(Cl)cc21	0	7	20	-2	60*	-5	73*	-1
COc1ccc(N(Cc2cc3cc(C)ccc3[nH]c2=O)C(C)=O)cc1	-2	-1	-4	2	47*	10	-3	0
Cc1ccsc1-c1cc2nc(NCCCN(C)C)n(C)c(=O)c2s1	.	.	.	.	.	6	.	.
O=C(NCc1cccc(F)c1)Nc1nnc([C@H]2C[C@H](O)[C@@H](CO)O2)s1	.	.	.	.	.	9	.	.
C[n+]1cccc(C(=O)N/N=C/c2ccc3c(c2)OCO3)c1	-2	8	18	13	75*	2	69*	-1
CN(C)Cc1c(C(=O)N/N=C/c2ccncc2)nnn1-c1nonc1N	-2	2	-9	4	48*	2	0	-1
CCCCN(C(=O)c1c(CC)noc1C)c1c(N)n(CCCC)c(=O)[nH]c1=O	2	8	0	-46	44*	-7	23	-2
COc1cc(C)c(NC(=O)C2CCN(S(=O)(=O)c3cccs3)CC2)cc1OC	1	0	18	16	57*	0	55*	0
CCOC(=O)C1Nc2ccc(C(=O)O)cc2C2C=CCC12 (stereo unspecified)	-2	13	27	0	81*	-5	89*	1
CC(=O)NCCNc1nc2cc(-c3cccc(C(F)(F)F)c3)sc2c(=O)n1C	.	.	.	.	.	7	.	.
COc1cc(NC(=O)CN2CCN(C(=O)c3ccco3)CC2)c(C)cc1[N+](=O)[O-]	.	.	.	.	.	3	.	.
Cc1ccc(/C=N/NC(=O)CC(=O)NCc2cccnc2)cc1	2	-5	-7	6	-4	-6	.	.
SMILES	APJ agonist	CCR6 antagonist	APOBEC3G inh	APJ antagonist	A3A deaminase	CXCR6 block	A3A conf	UDG ctr A3A
Cc1[nH]n(-c2ccccc2)c(=O)c1/C=N/O	-3	-16	-6	1	-4	-1	.	.
CN(C(=O)COC(=O)CSc1cc(Cl)ccc1Cl)c1c(N)n(Cc2ccccc2)c(=O)[nH]c1=O	7	-1	8	-10	41*	-7	-1	.
COc1ccc2c(/C=C/c3cc[n+](C)cc3)c[nH]c2c1	1	1	12	-51	45*	-9	61*	3
O=C(NNc1c2ccccc2nc2ccccc12)c1ccccc1O	-5	43	7	27	5	26	.	.
CC12CCC(=O)N1C(C(=O)NNC(=O)c1ccccc1)CS2 (stereo unspecified)	0	1	-7	5	-1	-5	.	.
COc1ccc(C(=O)NC(C)c2nnc(SCc3ccc(Cl)c(Cl)c3)n2C)cc1 (stereo unspecified)	-4	2	16	8	57*	0	60*	-2
CC(OC(=O)c1ccc2c(c1)OCCO2)C(=O)c1ccccc1 (stereo unspecified)	-8	6	-7	11	-2	9	.	.
COc1cc2c(cc1OC)C(c1ccccc1[N+](=O)[O-])N(C(C)=O)CC2 (stereo unspecified)	2	7	-6	10	-7	4	.	.
O=S(=O)(Nc1ccc(NS(=O)(=O)c2ccccc2)cc1)c1ccccc1	.	.	.	.	.	0	.	.
CN(C)c1cc(Nc2ccc(O)cc2)c([N+](=O)[O-])c2nonc12	-1	26	6	-11	0	16	.	.
CC(C)(C)c1ccc(/C=N/Nc2cccc(C(=O)O)c2)cc1	-2	-24	2	8	2	-7	.	.
O=c1oc(-c2ccccc2NS(=O)(=O)c2ccccc2)nc2ccccc12	-1	-1	-1	3	50*	-5	-2	-3
COc1ccccc1OC(C)C(=O)N1CCN(Cc2ccc3c(c2)OCO3)CC1 (stereo unspecified)	-4	1	13	9	57*	5	48*	-3
COc1ccc(CN(C(=O)c2ccco2)C2CCS(=O)(=O)C2)cc1 (stereo unspecified)	-5	5	-8	3	72*	-2	-6	2
COc1ccc(NC(=O)COC(=O)CCSc2ccccc2)cc1	4	10	3	15	0	0	.	.
COc1ccccc1CC1(C)C(=O)Nc2c(Cl)cccc21 (stereo unspecified)	.	.	.	.	.	-7	.	.
CCN(c1ccccc1)S(=O)(=O)c1cc(C(=O)OC(C)C(=O)Nc2ccc3c(c2)OCCO3)ccc1C (stereo unspecified)	-4	9	13	-6	50*	14	37*	1
CCOC(=O)C1=C(COC(=O)/C=C/c2ccco2)NC(=O)NC1C (stereo unspecified)	-2	5	5	-14	48*	-1	44*	4

Assay outcomes deposited in PubChem BioAssay by Sanford-Burnham Center for Chemical Genomics.
